Only some compounds are listed: those with a hit (about 5.8% of all), similar ones and a draw of the others.
Tcruzi prolif: blocks T. cruzi growth in NIH3T3 culture; AID 624255; 5.9% of 77,000 active; inhibition, % at 8.34 µM; T. cruzi beta-gal in NIH3T3, GalScreen luminescence, 90 h;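 active = mean inhibition above about 93%, with at least 55% of replicates each passing it, limit read from the data, passing the limit was not always enough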
IDH1 mut inh: IDH1 R132H (human) inhibition; IDH1 R132H reductase, diaphorase/resazurin fluorescence, 60 min; inhibition, % at 10 µM; 0.18% of 70,000 active; in the data active = inhibition above about 34%;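 note: 0% = DMSO and 100% = no enzyme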
Target sequence (O75874 whole entry R132H): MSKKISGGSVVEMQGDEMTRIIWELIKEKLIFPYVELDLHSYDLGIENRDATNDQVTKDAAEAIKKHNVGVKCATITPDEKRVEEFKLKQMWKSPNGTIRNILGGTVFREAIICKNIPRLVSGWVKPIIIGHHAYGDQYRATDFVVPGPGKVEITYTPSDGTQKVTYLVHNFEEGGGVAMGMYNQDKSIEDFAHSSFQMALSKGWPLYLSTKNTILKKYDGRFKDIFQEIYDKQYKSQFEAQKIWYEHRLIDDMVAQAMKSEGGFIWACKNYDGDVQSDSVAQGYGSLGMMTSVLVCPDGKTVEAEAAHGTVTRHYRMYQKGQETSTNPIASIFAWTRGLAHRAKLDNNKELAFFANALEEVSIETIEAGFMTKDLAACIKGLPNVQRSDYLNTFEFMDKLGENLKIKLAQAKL
KDM4C inh: KDM4C (human) demethylase inhibition. Q9H3R0. GST-KDM4C 2-372, H3K9me3 peptide, LANCE TR-FRET. inhibition, % at 12.5 µM. 0.15% of 96,000 active. AID 720574;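 active = mean replicate inhibition above about 25%, with at least 55% of replicates also reaching it, limit read from the data, passing the limit was not always enough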
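Material: GST-tagged GASC-1 (JMJD2C) catalytic fragment, aa 2-372 / Quantity: enzyme final amount 10 nM / Medium: HEPES buffer, pH 7.5, plus ascorbate / Doses: one test concentration per compound / Incubation: 30 min reaction, 60 min detection, RT / Measured by: LANCE TR-FRET / Read-out: inhibition from TR-FRET ratio decrease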
Pf Dd2 growth: inhibitors of Plasmodium falciparum Dd2 growth. P. falciparum Dd2 growth, SYBR Green, 72 h; stronger effect = lower value. AID 1159554. activity change, % at 10 µM. 2.3% of 94,000 active; in the data active = activity change below about -80%
* marks the source's active call; other numbers are inactive results.

C[C@@H]1CN([C@H](C)CO)C(=O)c2cccc(NC(=O)C3CC3)c2O[C@H]1CN(C)S(=O)(=O)c1cccs1 was read as Tcruzi prolif 37, IDH1 mut inh 0, KDM4C inh 1 and Pf Dd2 growth 31.
COc1cc(COc2cc(N)c(Cl)cc2C(=O)CCC2CCN(CCNS(C)(=O)=O)CC2)cc(OC)c1 was read as IDH1 mut inh 0.
`C[C@H]1CN([C@@H](C)CO)C(=O)c2c(c3ccccc3n2C)-c2ccccc2CO[C@H]1CN(C)Cc1ccccc1C(F)(F)F` gave KDM4C inh 0 and Pf Dd2 growth -69.
`C[C@H]1CN([C@@H](C)CO)C(=O)c2cccc(NC(=O)Nc3ccc(F)cc3)c2O[C@@H]1CN(C)Cc1ccc(-c2ccccc2)cc1` gave Tcruzi prolif 71, IDH1 mut inh 3, KDM4C inh -1 and Pf Dd2 growth 2.
COc1ccc(S(=O)(=O)N(C)C[C@@H]2OCCCC[C@H](C)Oc3ccc(NC(=O)Nc4cccc5ccccc45)cc3C(=O)N([C@@H](C)CO)C[C@H]2C)cc1 was read as Tcruzi prolif 18, IDH1 mut inh 1, KDM4C inh -2 and Pf Dd2 growth -89*.
C[C@@H]1CCCCO[C@@H](CN(C)Cc2ccc3c(c2)OCO3)[C@H](C)CN([C@H](C)CO)C(=O)c2cc(NC(=O)Nc3cccc4ccccc34)ccc2O1 was read as Tcruzi prolif 45, IDH1 mut inh 1, KDM4C inh -6 and Pf Dd2 growth -91*.
Screening O=C(CSc1nc(-c2ccccc2)cc(=O)[nH]1)Nc1ccccc1Cl returned IDH1 mut inh 0.
`C[C@@H]1CN([C@@H](C)CO)C(=O)c2ccccc2-c2ccccc2CO[C@H]1CN(C)Cc1ccccc1C(F)(F)F` gave KDM4C inh -2 and Pf Dd2 growth -90*.
Cn1cnc(CCNC(=O)C[C@@H]2CC[C@H]3[C@@H](COC[C@H](O)CN3C(=O)Nc3ccc(C(F)(F)F)cc3)O2)c1 was read as Tcruzi prolif 52, KDM4C inh 0 and Pf Dd2 growth -18.
`C[C@H]1CN([C@@H](C)CO)C(=O)c2cccc(NC(=O)C3CCCCC3)c2O[C@H]1CN(C)Cc1ccc(C(=O)O)cc1` gave Tcruzi prolif -12, IDH1 mut inh 2, KDM4C inh 0 and Pf Dd2 growth 3.
O=C(c1cccc(F)c1)N1CC[C@H]2[C@H](CO)Nc3ccc(C#Cc4cccc(F)c4)cc3[C@H]21 was read as KDM4C inh -7 and Pf Dd2 growth -84*.
Screening COc1ccccc1S(=O)(=O)N(C)C[C@H]1OCc2cn(nn2)CCCC(=O)N([C@@H](C)CO)C[C@@H]1C returned Tcruzi prolif -11 and Pf Dd2 growth -89*.
Screening C[C@@H]1CN([C@@H](C)CO)C(=O)c2cccc(NC(=O)CCCCCC(=O)Nc3ccccc3N)c2O[C@@H]1CN(C)S(=O)(=O)c1cccs1 returned IDH1 mut inh 0, KDM4C inh -1 and Pf Dd2 growth -92*.
`CC(C)NC(=O)Nc1ccc2c(c1)CC(=O)N([C@@H](C)CO)C[C@@H](C)[C@H](CN(C)Cc1ccc(Cl)c(Cl)c1)O2` gave IDH1 mut inh -2, KDM4C inh 1 and Pf Dd2 growth -82*.
For O=C(Nc1cccc(F)c1)N1CCCCN2[C@H](CO)[C@H](c3ccc(C#Cc4ccccc4)cc3)[C@H]2C1 the results were Tcruzi prolif 71, KDM4C inh -2 and Pf Dd2 growth -63.
For CC(C)C#Cc1ccc([C@@H]2[C@@H](CO)N3C(=O)CN(C(=O)C4CCCCC4)C[C@@H]23)cc1 the results were KDM4C inh -1 and Pf Dd2 growth -85*.
C[C@H]1CN([C@@H](C)CO)C(=O)c2cccc(NS(=O)(=O)c3ccc(Cl)cc3)c2O[C@H]1CN(C)Cc1ccccc1 was read as Tcruzi prolif 42, IDH1 mut inh -11, KDM4C inh 0 and Pf Dd2 growth 21.
`CC(C)C#Cc1ccc([C@@H]2[C@@H](CO)N3C(=O)CN(C(=O)C4CCCCC4)C[C@H]23)cc1` gave KDM4C inh 0 and Pf Dd2 growth -21.
C[C@@H]1CN([C@@H](C)CO)C(=O)c2cccc(NC(=O)c3cnccn3)c2O[C@@H]1CN(C)Cc1ccc(C(=O)O)cc1 was read as Tcruzi prolif 10, IDH1 mut inh 0, KDM4C inh 1 and Pf Dd2 growth -15.

Assay outcomes: PubChem BioAssay, Broad Institute
